Reference: ChEMBL document CHEMBL1123566, “Synthesis and cardiac electrophysiological activity of 2- and 3-[(substituted phenyl)alkyl]quinuclidines. Structure-activity relationships” (1987)
Where “and” joins values, the source holds several entries; their conditions need not be identical. Identical values can stand only once.

Experiments:
[1] = species on record: Canis familiaris; experiment: In vitro electrophysiological evaluation in canine cardiac ventricular muscle reported as % change for the functional refractory period (FRP) concentration range of 0.1-30 uM; set-up: species or system Canis lupus familiaris, Muscle tissue
Method in brief: (§1)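 Canine right ventricle and papillary muscle strips in oxygenated Tyrode's solution, fitted with stimulating and recording electrodes. The extra-stimulus conduction-interval method was adapted for in vitro use. FRP and CT were read from a conduction-interval curve before and after various compound concentrations, and expressed as percent change from control. Compounds were taken from 10 mM deionized-water stock into Tyrode's. Each strip was used once as its own control.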

[2] = species on record: Canis familiaris; experiment: In vitro electrophysiological evaluation in canine cardiac ventricular muscle reported as maximum % change for functional refractory period (FRP) at 0.1-100 uM concentration range; set-up: species or system Canis lupus familiaris, Muscle tissue
[3] = species on record: Canis familiaris; experiment: In vitro electrophysiological evaluation in canine cardiac ventricular muscle reported as maximum % change for conduction time(CT) at 0.1-30 uM concentration range; type: functional, Canis lupus familiaris, Muscle tissue; method in brief: as §1
[4] = species on record: Canis familiaris; experiment: In vitro electrophysiological evaluation in canine cardiac ventricular muscle reported as maximum % change for conduction time(CT) at 0.1-30 uM concentration range; Minimal (<IO%increase or a decrease in CT); type: functional, Canis lupus familiaris, Muscle tissue; method in brief: as §1
[5] = species on record: Canis familiaris; experiment: In vitro electrophysiological evaluation in canine cardiac ventricular muscle reported as % change for the functional refractory period (FRP) concentration range of 0.1-100 uM; set-up: species or system Canis lupus familiaris, Muscle tissue; method in brief: as §1
[6] = species on record: Canis familiaris; experiment: In vitro electrophysiological evaluation in canine cardiac ventricular muscle reported as % change for conduction time(CT) at 0.1-30 uM concentration range; Minimal (<IO%increase or a decrease in CT); type: functional, Canis lupus familiaris, Muscle tissue
[7] = species on record: Canis familiaris; experiment: In vitro electrophysiological evaluation in canine cardiac ventricular muscle reported as maximum % change for conduction time(CT) at 0.1-100 uM concentration range; type: functional, Canis lupus familiaris, Muscle tissue; method in brief: as §1
[8] = species on record: Canis familiaris; experiment: In vitro electrophysiological evaluation in canine cardiac Purkinje fibres reported as percent change Vmax concentration range of 0.1-100 uM; type: functional; details: Canis lupus familiaris; Purkinje fiber
Method in brief: (§2)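 Canine cardiac Purkinje fibres, intracellular microelectrode recording, paced at a basic cycle length of 1 s. APD95 and Vmax read simultaneously. Compound: 10 mM stock in deionized water, diluted into Tyrode's solution, tested over the stated concentration range. Each fibre used once as its own control. Result is % change from control, given at 10 µM or as the maximum with its concentration. M = <10% decrease or an increase in Vmax.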

[9] = species on record: Canis familiaris; experiment: In vitro electrophysiological evaluation in canine cardiac Purkinje fibres reported as percent change Vmax concentration range of 0.1-100 uM; Minimal (<IO%increase or a decrease in CT); type: functional; details: Canis lupus familiaris; Purkinje fiber; method in brief: as §2
[10] = species on record: Canis familiaris; experiment: In vitro electrophysiological evaluation in canine cardiac ventricular muscle reported as % change for conduction time(CT) at 0.1-100 uM concentration range; Minimal (<IO%increase or a decrease in CT); type: functional, Canis lupus familiaris, Muscle tissue
[11] = species on record: Canis familiaris; experiment: In vitro electrophysiological evaluation in canine cardiac ventricular muscle reported as maximum % change for functional refractory period (FRP) at 0.1-30 uM concentration range; set-up: species or system Canis lupus familiaris, Muscle tissue; method in brief: as §1
[12] = species on record: Canis familiaris; experiment: In vitro electrophysiological activity in canine cardiac Purkinje fibres given as maximum % change for action potential duration at 0.1-100 uM concentration; type: functional, Canis lupus familiaris, Purkinje fiber
Method in brief: (§3)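 Canine cardiac Purkinje fibres, intracellular recording at 1 s basic cycle length, over cumulative concentration ranges. Compound 10 mM stock in deionized water diluted into Tyrode's. Each fibre used once as its own control. Value is the maximum % change from control in APD at 95% repolarization, with the concentration where it occurred; both values given if a biphasic response (>20% reversal) occurred.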

[13] = species on record: Canis familiaris; experiment: (§4) In vitro electrophysiological evaluation in canine cardiac Purkinje fibres reported as % change for action potential duration at 0.1-100 uM concentration range; type: functional, Canis lupus familiaris, Purkinje fiber; method in brief: as §2
[14] = species on record: Canis familiaris; experiment: as §4; type: functional, Canis lupus familiaris, Purkinje fiber; method in brief: as §2; remark: listed apart in the source
[15] = species on record: Canis familiaris; experiment: In vitro electrophysiological activity in canine cardiac Purkinje fibres given as maximum % change for action potential duration at 100 uM concentration; type: functional, Canis lupus familiaris, Purkinje fiber; method in brief: as §3
[16] = species on record: Canis familiaris; experiment: In vitro electrophysiological activity in canine cardiac Purkinje fibres given as maximum % change for action potential duration at 10 uM concentration; type: functional, Canis lupus familiaris, Purkinje fiber; method in brief: as §3
[17] = tested on: Canis familiaris; experiment: Heart rate was determined by intraduodenal administration of two dosages of 30 mg/kg of compound in anesthetized dogs. Value was reported for experiment 1; type: functional, Canis lupus familiaris
Method in brief: (§5)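 Anesthetized dogs; compound given intraduodenally, generally as two doses, the second a cumulative (high) dose. LV functional refractory period and conduction time measured 15, 30 and 45 min after dosing; heart rate and blood pressure measured during nonpacing intervals. Values are % change from control, given per individual animal. Active if FRP or CT prolonged by ≥12%.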

[18] = tested on: Canis familiaris; experiment: Heart rate was determined by intraduodenal administration of two dosages of 30 mg/kg of compound in anesthetized dogs. Value was reported for experiment 2; type: functional, Canis lupus familiaris; method in brief: as §5
[19] = tested on: Canis familiaris; experiment: Conduction time was determined by intraduodenal administration of 30 mg/kg (high dose) of compound in anesthetized dogs. Value was reported for experiment 1; type: functional, Canis lupus familiaris; method in brief: as §5
[20] = tested on: Canis familiaris; experiment: Conduction time was determined by intraduodenal administration of 30 mg/kg (high dose) of compound in anesthetized dogs. Value was reported for experiment 2; type: functional, Canis lupus familiaris; method in brief: as §5
[21] = tested on: Canis familiaris; experiment: Conduction time was determined by intraduodenal administration of 10 mg/kg (low dose) of compound in anesthetized dogs. Value was reported for experiment 1; type: functional, Canis lupus familiaris; method in brief: as §5
[22] = tested on: Canis familiaris; experiment: Conduction time was determined by intraduodenal administration of 10 mg/kg (low dose) of compound in anesthetized dogs. Value was reported for experiment 2; type: functional, Canis lupus familiaris; method in brief: as §5
[23] = tested on: Canis familiaris; experiment: Heart rate was determined by intraduodenal administration of two dosages of 10 mg/kg of compound in anesthetized dogs. Value was reported for experiment 1; type: functional, Canis lupus familiaris; method in brief: as §5
[24] = tested on: Canis familiaris; experiment: Heart rate was determined by intraduodenal administration of two dosages of 10 mg/kg of compound in anesthetized dogs. Value was reported for experiment 2; type: functional, Canis lupus familiaris; method in brief: as §5
[25] = tested on: Canis familiaris; experiment: Left ventricular refractory period was determined by intraduodenal administration of 10 mg/kg (low dose) of compound in anesthetized dogs. Value was reported for experiment 1; type: functional, Canis lupus familiaris, Cardiac ventricle
Method in brief: (§6)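 Anesthetized dogs received two intraduodenal doses, the second cumulative (low dose/high dose). Left ventricular FRP and CT were measured 15, 30 and 45 min after dosing. Heart rate and mean blood pressure were taken during nonpacing intervals. Values are percent change from control. The vehicle was 5% dextrose in water/tragacanth. Activity was defined as ≥12% prolongation of FRP or CT.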

[26] = tested on: Canis familiaris; experiment: Left ventricular refractory period was determined by intraduodenal administration of 10 mg/kg (low dose) of compound in anesthetized dogs. Value was reported for experiment 2; type: functional, Canis lupus familiaris, Cardiac ventricle; method in brief: as §6
[27] = tested on: Canis familiaris; experiment: Left ventricular refractory period was determined by intraduodenal administration of 30 mg/kg (high dose) of compound in anesthetized dogs. Value was reported for experiment 1; type: functional, Canis lupus familiaris, Cardiac ventricle; method in brief: as §6
[28] = tested on: Canis familiaris; experiment: Left ventricular refractory period was determined by intraduodenal administration of 30 mg/kg (high dose) of compound in anesthetized dogs. Value was reported for experiment 2; type: functional, Canis lupus familiaris, Cardiac ventricle; method in brief: as §6
[29] = tested on: Canis familiaris; experiment: Mean arterial blood pressure was determined by intraduodenal administration of two dosages of 30 mg/kg of compound in anesthetized dogs. Value was reported for experiment 1; type: functional, Canis lupus familiaris; method in brief: as §6
[30] = tested on: Canis familiaris; experiment: Mean arterial blood pressure was determined by intraduodenal administration of two dosages of 30 mg/kg of compound in anesthetized dogs. Value was reported for experiment 2; type: functional, Canis lupus familiaris; method in brief: as §6
[31] = tested on: Canis familiaris; experiment: Mean arterial blood pressure was determined by intraduodenal administration of two dosages of 10 mg/kg of compound in anesthetized dogs. Value was reported for experiment 1; type: functional, Canis lupus familiaris; method in brief: as §6
[32] = tested on: Canis familiaris; experiment: Mean arterial blood pressure was determined by intraduodenal administration of two dosages of 10 mg/kg of compound in anesthetized dogs. Value was reported for experiment 2; type: functional, Canis lupus familiaris; method in brief: as §6
[33] = species on record: Canis familiaris; experiment: In vitro electrophysiological evaluation in canine cardiac ventricular muscle reported as maximum % change for functional refractory period (FRP) at 0.1-100 uM concentration range; concentration at which it occurred is 100 uM; set-up: species or system Canis lupus familiaris, Muscle tissue; method in brief: as §1
[34] = species on record: Canis familiaris; experiment: In vitro electrophysiological evaluation in canine cardiac ventricular muscle reported as % change for the functional refractory period (FRP) at 10 uM at concentration range of 0.1-100 uM; set-up: species or system Canis lupus familiaris, Muscle tissue; method in brief: as §1
[35] = species on record: Canis familiaris; experiment: In vitro electrophysiological evaluation in canine cardiac ventricular muscle reported as % change for conduction time(CT) at 10 uM at 0.1-100 uM concentration range; Minimal (<10% decrease or increase in CT).; type: functional, Canis lupus familiaris, Muscle tissue
[36] = species on record: Canis familiaris; experiment: In vitro electrophysiological evaluation in canine cardiac ventricular muscle reported as maximum % change for conduction time(CT) at 0.1-100 uM concentration range; Minimal (<10% decrease or increase in CT).; type: functional, Canis lupus familiaris, Muscle tissue; method in brief: as §1
[37] = species on record: Canis familiaris; experiment: In vitro electrophysiological evaluation in canine cardiac Purkinje fibres reported as percent change Vmax at 10 uM at concentration range of 0.1-100 uM; Minimal (<10% decrease or increase in V max).; type: functional, organism-based; details: Canis lupus familiaris, Purkinje fiber; method in brief: as §2
[38] = species on record: Canis familiaris; experiment: In vitro electrophysiological evaluation in canine cardiac Purkinje fibres reported as percent change Vmax at 10 uM at concentration range of 1-100 uM.; type: functional; details: Canis lupus familiaris, Purkinje fiber; method in brief: as §2
[39] = species on record: Canis familiaris; experiment: In vitro electrophysiological evaluation in canine cardiac occurred is 100 uM; type: functional; details: Canis lupus familiaris; Heart
[40] = species on record: Canis familiaris; experiment: In vitro electrophysiological evaluation in canine cardiac Purkinje fibres reported as maximum percent change Vmax concentration range of 0.1-100 uM; Minimal (<10% decrease or increase in V max).; type: functional; details: Canis lupus familiaris; Purkinje fiber; method in brief: as §2
[41] = species on record: Canis familiaris; experiment: (§7) In vitro electrophysiological activity in canine cardiac occurred is 10 uM; type: functional, Canis lupus familiaris, Heart
[42] = species on record: Canis familiaris; experiment: In vitro electrophysiological evaluation in canine cardiac Purkinje fibres reported as % change for action potential duration at 10 uM at 0.1-100 uM concentration range; type: functional, Canis lupus familiaris, Purkinje fiber; method in brief: as §2
[43] = species on record: Canis familiaris; experiment: In vitro electrophysiological evaluation in canine cardiac Purkinje fibres reported as % change for action potential duration at a concentration of 10 uM; type: functional, Canis lupus familiaris, Purkinje fiber; method in brief: as §2
[44] = species on record: Canis familiaris; experiment: as §7; type: functional, Canis lupus familiaris, Heart; remark: listed apart in the source

SMILES: CCCCCCC[N+]12CCC(CC1)C(=O)C2CCCc1ccc(Cl)cc1.O=P([O-])(O)O (centres undefined)
- FRP [1]: 26% and 22%
- FRP [2]: 10%
- CT [3]: 17%
- CT [4]: <10%
- FRP [5]: 5%
- CT [6]: <10%
- CT [7]: 31%
- Vmax [8]: -18% and -15%
- Vmax [9]: < 10%
- CT [10]: <10%
- FRP [11]: 29% and 27%
- APD95 [12]: 9%
- APD95 [13]: 38% and 69% and 35%
- APD95 [14]: 9%
- APD95 [15]: 13% and 12% and 9%
- APD95 [16]: 38% and 69% and 35%

SMILES: CC(=O)C(CC1C(=O)C2CCN1CC2)C(=O)c1ccc([N+](=O)[O-])cc1.Cl (centres undefined)
- HR [17]: -14%
- HR [18]: -32%
- CT [19]: -3%
- CT [20]: 11%
- CT [21]: -3%
- CT [22]: 9%
- HR [23]: -11%
- HR [24]: -36%
- LV FRP [25]: 9%
- LV FRP [26]: 16%
- LV FRP [27]: 13%
- LV FRP [28]: 22%
- Mean blood pressure [29]: 12%
- Mean blood pressure [30]: -30%
- Mean blood pressure [31]: 10%
- Mean blood pressure [32]: -39%
- FRP [33]: 23% and 30%
- FRP [34]: 21% and 28%
- CT [35]: <10%
- CT [36]: <10%
- Vmax [37]: < 10%
- Vmax [38]: -18%
- Vmax [39]: -24%
- Vmax [40]: < 10%
- APD95 [41]: 29%
- APD95 [42]: 29%
- APD95 [43]: 28%
- APD95 [44]: 28%
